Data set [1] addresses T1, Potassium voltage-gated channel subfamily KQT member 2 (Homo sapiens, UniProt O43526). Description: Activation of human Kv7.2 expressed in CHO cells assessed as leftward shift in half-activation voltage at 0.03 uM in constant voltage pulse by whole cell patch clamp electrophysiology assay. The class given is cell-based. The procedure, abridged:
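CHO cells transiently expressing human Kv7.2, whole-cell patch clamp at 20–22°C, pH 7.4 bath. Currents activated by constant voltage pulses before and after 0.03 μM drug. Normalized conductance/voltage curves fitted to a double Boltzmann function to obtain half-activation voltage (V1/2).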

Data set [2] concerns the target T1, Potassium voltage-gated channel subfamily KQT member 2. Kind of data set: Potency index, ratio of EC50 for RET to EC50 for test compound for activation of human Kv7.2 expressed in CHO cells. It is filed as cell-based.
Data set [3] shares this target. Kind of data set: Activation of human Kv7.2 expressed in CHO cells assessed as current amplitude at 10 uM measured after 10 secs upon drug wash-out at holding potential of -40 mV by whole cell patch clamp electrophysiology assay. It is filed as cell-based. The procedure, abridged: (§1)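 Human Kv7.2 transiently expressed in CHO cells, whole-cell patch clamp at 20–22°C, pH 7.4 HEPES-buffered extracellular solution under constant perfusion. Cells held at -80 mV; 3-s ramps -80 to +20 mV with and without compound; current at -40 mV taken as drug/control amplitude ratio, followed over time during application and wash-out; mean ± SEM of ≥3 cells from ≥2 transfections.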
(In patch-clamp work, channel activity is measured electrically.)

Data set [4] is described as follows: Photostability of compound in pH 7.4 buffer assessed as compound degradation at 100 ug/ml incubated for 6 hrs under UV-irradiation at wavelength of 365 and 264 nm by HPLC analysis. The procedure, abridged:
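Compound from DMSO stock diluted in pH 7.4 buffer to final 1 mM, 10 μM or 1 μM in 1 cm quartz cells, held at 37°C under UV lamp (365 and 264 nm) or artificial daylight D65 lamp; dark controls in foil at 37°C. Aliquots taken at set intervals; loss of parent by HPLC (C18, TFA water/acetonitrile gradient, 254 nm).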

Data set [5] is described as follows: Photostability of compound in pH 7.4 buffer assessed as retention time of metabolite incubated for 6 hrs under visible light irradiation by HPLC/MS analysis.
The target in data set [6] is T1, Potassium voltage-gated channel subfamily KQT member 2. Kind of data set: Activation of human Kv7.2 expressed in CHO cells assessed as increase in current amplitude with fast ON kinetics measured at holding potential of -40 mV by whole cell patch clamp electrophysiology assay. It is filed as cell-based. The procedure, abridged: as §1
Data set [7] shares this target. Kind of data set: Activation of human Kv7.2 expressed in CHO cells assessed as maximal steady-state increase in current amplitude at 10 uM measured within 10 secs at holding potential of -40 mV by whole cell patch clamp electrophysiology assay. It is filed as cell-based. The procedure, abridged:
as §1

Data set [8] is described as follows: Half life in human. The class given is ADME.
Data set [9] can be described thus: Photostability of compound in pH 7.4 buffer assessed as formation of 4-fluorobenzaldehyde incubated for 6 hrs under visible light irradiation by HPLC analysis.
A short description of data set [10]: Photostability of compound in pH 7.4 buffer assessed as formation of 4-fluorobenzaldehyde incubated for 6 hrs under visible light irradiation by GCMS analysis.
The target of data set [11] is T2, Potassium voltage-gated channel subfamily KQT member 4 (Homo sapiens, UniProt P56696).
T2 sequence (P56696 whole entry): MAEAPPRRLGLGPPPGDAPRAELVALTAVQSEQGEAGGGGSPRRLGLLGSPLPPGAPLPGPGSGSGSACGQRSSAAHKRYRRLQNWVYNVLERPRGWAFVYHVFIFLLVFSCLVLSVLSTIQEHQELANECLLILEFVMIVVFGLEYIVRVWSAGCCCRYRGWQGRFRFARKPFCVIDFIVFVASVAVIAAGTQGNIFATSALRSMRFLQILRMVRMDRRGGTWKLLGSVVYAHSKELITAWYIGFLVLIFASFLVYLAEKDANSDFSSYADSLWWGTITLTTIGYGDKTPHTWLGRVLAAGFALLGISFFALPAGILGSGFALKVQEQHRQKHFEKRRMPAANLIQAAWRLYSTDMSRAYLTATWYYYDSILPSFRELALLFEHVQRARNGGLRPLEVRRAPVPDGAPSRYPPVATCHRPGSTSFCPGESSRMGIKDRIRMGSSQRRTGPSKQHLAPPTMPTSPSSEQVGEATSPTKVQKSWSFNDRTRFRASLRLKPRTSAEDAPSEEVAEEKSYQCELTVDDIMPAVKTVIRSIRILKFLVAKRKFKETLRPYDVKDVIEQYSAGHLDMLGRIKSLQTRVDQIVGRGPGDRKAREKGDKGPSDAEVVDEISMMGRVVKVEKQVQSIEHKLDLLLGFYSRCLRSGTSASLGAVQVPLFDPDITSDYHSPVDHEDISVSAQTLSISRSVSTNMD
Description: Activation of human Kv7.4 expressed in CHO cells assessed as increase in channel current amplitude by whole cell patch clamp electrophysiology assay. The class given is cell-based.

For data set [12], the target named is Voltage-gated potassium channel, KQT; KCNQ2(Kv7.2)/KCNQ3(Kv7.3) (Homo sapiens, UniProt O43525+O43526). Description: Activation of human Kv7.2/Kv7.3 expressed in CHO cells assessed as increase in channel current amplitude by whole cell patch clamp electrophysiology assay. It is filed as cell-based. The procedure, abridged: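 Human Kv7.2 plus Kv7.3 cDNAs co-transfected into CHO cells; whole-cell patch clamp at 20–22°C, extracellular solution pH 7.4. Drug applied at 0.01–10 μM to test concentration-dependent current increase.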
Sequence of Voltage-gated potassium channel, KQT; KCNQ2(Kv7.2)/KCNQ3(Kv7.3) (O43526 whole entry): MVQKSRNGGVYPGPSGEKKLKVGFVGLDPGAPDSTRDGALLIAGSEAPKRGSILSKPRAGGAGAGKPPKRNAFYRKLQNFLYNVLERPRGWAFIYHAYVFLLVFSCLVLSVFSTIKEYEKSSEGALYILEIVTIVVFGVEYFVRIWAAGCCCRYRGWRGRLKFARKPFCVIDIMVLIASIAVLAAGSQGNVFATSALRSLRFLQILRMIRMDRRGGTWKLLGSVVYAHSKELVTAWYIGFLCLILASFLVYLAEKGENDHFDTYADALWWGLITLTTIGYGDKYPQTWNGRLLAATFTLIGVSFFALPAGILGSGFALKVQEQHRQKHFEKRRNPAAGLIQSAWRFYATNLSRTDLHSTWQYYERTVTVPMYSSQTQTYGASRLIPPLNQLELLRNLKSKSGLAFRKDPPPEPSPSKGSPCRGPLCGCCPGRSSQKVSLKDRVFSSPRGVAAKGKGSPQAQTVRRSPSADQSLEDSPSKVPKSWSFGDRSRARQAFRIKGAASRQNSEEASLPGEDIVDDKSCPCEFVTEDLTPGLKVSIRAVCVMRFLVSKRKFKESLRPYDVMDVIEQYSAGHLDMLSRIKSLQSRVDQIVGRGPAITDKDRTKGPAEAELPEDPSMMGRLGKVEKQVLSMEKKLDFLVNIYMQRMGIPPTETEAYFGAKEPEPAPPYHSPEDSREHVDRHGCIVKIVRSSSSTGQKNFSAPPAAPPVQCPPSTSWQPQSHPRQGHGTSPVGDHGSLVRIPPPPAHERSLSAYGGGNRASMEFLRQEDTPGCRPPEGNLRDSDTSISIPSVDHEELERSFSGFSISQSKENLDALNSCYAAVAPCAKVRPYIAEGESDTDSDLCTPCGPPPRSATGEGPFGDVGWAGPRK
Sequence of Voltage-gated potassium channel, KQT; KCNQ2(Kv7.2)/KCNQ3(Kv7.3) (O43525 whole entry): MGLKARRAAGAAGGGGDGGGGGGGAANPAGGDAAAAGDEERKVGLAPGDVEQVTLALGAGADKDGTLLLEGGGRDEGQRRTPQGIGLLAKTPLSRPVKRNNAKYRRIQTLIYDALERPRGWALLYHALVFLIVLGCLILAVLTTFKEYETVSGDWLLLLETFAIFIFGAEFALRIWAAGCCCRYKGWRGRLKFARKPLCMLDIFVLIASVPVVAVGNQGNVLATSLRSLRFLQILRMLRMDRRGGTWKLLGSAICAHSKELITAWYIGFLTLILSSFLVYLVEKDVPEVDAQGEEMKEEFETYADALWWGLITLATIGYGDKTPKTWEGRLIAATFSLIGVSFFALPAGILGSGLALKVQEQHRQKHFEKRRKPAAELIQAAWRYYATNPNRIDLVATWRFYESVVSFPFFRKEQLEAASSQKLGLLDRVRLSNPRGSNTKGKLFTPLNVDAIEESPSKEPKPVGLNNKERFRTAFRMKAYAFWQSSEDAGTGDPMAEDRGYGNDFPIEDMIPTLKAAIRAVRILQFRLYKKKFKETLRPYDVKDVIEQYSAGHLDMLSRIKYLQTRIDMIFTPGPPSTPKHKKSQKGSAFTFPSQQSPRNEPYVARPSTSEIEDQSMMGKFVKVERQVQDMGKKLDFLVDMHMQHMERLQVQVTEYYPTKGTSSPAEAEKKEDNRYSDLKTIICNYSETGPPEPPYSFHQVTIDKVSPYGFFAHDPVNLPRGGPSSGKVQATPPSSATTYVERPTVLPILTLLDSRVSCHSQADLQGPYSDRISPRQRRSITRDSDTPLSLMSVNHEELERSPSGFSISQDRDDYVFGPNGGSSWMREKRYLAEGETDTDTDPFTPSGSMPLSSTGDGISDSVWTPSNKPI

3 molecules from ChEMBL document CHEMBL4402547, “Synthesis and Pharmacological Characterization of Conformationally Restricted Retigabine Analogues as Novel Neuronal Kv7 Channel Activators” (J Med Chem, 2020) can be followed below.

Calls of active or inactive are those of the source. The rule behind the calls is not given here.

T1 sequence (O43526 whole entry): as the sequence (O43526 whole entry) above

In the case of `CCCCCCC(=O)Nc1ccc2c(ccn2Cc2ccc(C(F)(F)F)cc2)c1`, the V1/2 in data set [1] turned out to be 18 mV. In addition, the Ratio EC50 in data set [2] amounted to 12.
The term half-life denotes how long it takes for the measured level to halve. A lower half-life goes with rapid decline. With `CCOC(=O)Nc1ccc(NCc2ccc(F)cc2)cc1N` [EZOGABINE], the outcome in [3] was inactive. In addition, in data set [4], the Drug degradation is 5%. In addition, the Retention time in data set [5] came to 5.98 min. For the same molecule, the Activity entry in data set [6] is “Dose-dependent effect”. Besides, the outcome in data set [7] was Active. Moreover, the half-life in [8] is 6 to 8 h. For the same molecule, the Drug metabolism entry in data set [9] and in data set [10] was “Metabolite detected” throughout.
By EC50 is commonly meant the concentration that produces a half-maximal response. As for `CC(C)(C)CC(=O)Nc1ccc2c(ccn2Cc2ccc(C(F)(F)F)cc2)c1`, the half-maximal effective concentration (EC50) in data set [11] came to 80 nM; in data set [12], 340 nM.
